# Measured values from different studies.
# ABL1 H396P phosphorylated: Tyrosine-protein kinase ABL1, phosphorylated (ABL1, Homo sapiens, UniProt P00519, H396P)
# ABL1 F317L: Tyrosine-protein kinase ABL1 (ABL1, Homo sapiens, UniProt P00519, F317L)
# ABL1 Q252H phosphorylated: Tyrosine-protein kinase ABL1, phosphorylated (ABL1, Homo sapiens, UniProt P00519, Q252H)
# ABL1 E255K phosphorylated: Tyrosine-protein kinase ABL1, phosphorylated (ABL1, Homo sapiens, UniProt P00519, E255K)
# ABL1 T315I phosphorylated: Tyrosine-protein kinase ABL1, phosphorylated (ABL1, Homo sapiens, UniProt P00519, T315I)
# ABL1 F317I phosphorylated: Tyrosine-protein kinase ABL1, phosphorylated (ABL1, Homo sapiens, UniProt P00519, F317I)
# ABL1 phosphorylated: Tyrosine-protein kinase ABL1, phosphorylated (ABL1, Homo sapiens, UniProt P00519)
Compound,target,test,conditions,remaining binding
C[C@@H](c1ccc(-n2cnc3c(N)ncnc32)cc1)N1CCc2nn(C)c(Cc3ccccc3)c2C1=O,ABL1 H396P phosphorylated,"binding, competition with immobilised ligand",0.1 µM,79%
CN(CCCC(F)(F)F)c1nccc(-c2cnn3ncccc23)n1,ABL1 F317L,binding,1 µM,100%
O=C(NCC1CCOCC1)c1n[nH]cc1NC(=O)c1c(F)cccc1F,ABL1 Q252H phosphorylated,"binding, competition with immobilised ligand",1 µM,83%
Cc1cnc(Nc2ccc(C(=O)N3CCC(N4CCCC4)CC3)cc2)nc1-c1cc2ccccc2s1,ABL1 E255K phosphorylated,"binding, competition with immobilised ligand",1 µM,1.4%
O=C1NC(c2ccccn2)Sc2ccccc21 (centres unmarked),ABL1 E255K phosphorylated,"binding, competition with immobilised ligand",1 µM,77%
O=C(c1ccc(Nc2ncc(Cl)c(-c3cc4ccccc4s3)n2)cc1)N1CCC(N2CCCC2)CC1,ABL1 Q252H phosphorylated,"binding, competition with immobilised ligand",1 µM,12%
Nc1ncc2c(n1)-c1c([nH]c3ccc(C#CC4CC4)cc13)CCCC2,ABL1 H396P phosphorylated,"binding, competition with immobilised ligand",1 µM,93%
COc1cnc(Nc2cccc(S(N)(=O)=O)c2)nc1N1CCN(c2ccccc2)C(=O)C1,"Tyrosine-protein kinase ABL1, non-phosphorylated (ABL1, Homo sapiens, UniProt P00519, F317L)","binding, competition with immobilised ligand",1 µM,90%
C=CC(=O)N1CCC(C(=O)NCC(=O)N2CCN(c3nc(-c4cnc(N)nc4C(F)F)nc(N4CCOCC4)n3)CC2)CC1,ABL1 T315I phosphorylated,"binding, competition with immobilised ligand",1 µM,82%
CN(C)c1ncc(F)c(-c2cnn3ncccc23)n1,"Tyrosine-protein kinase ABL1 (ABL1, Homo sapiens, UniProt P00519, H396P)",binding,1 µM,80%
O=C(NCCCN1CCOCC1)c1ccc(Nc2ncc(Cl)c(-c3ccc(Cl)s3)n2)cc1,ABL1 F317I phosphorylated,"binding, competition with immobilised ligand",1 µM,99%
N#CC1(c2ccccn2)CCN(Cc2cc(C(=O)N3CCCC3)c(=O)n3ccccc23)CC1,ABL1 Q252H phosphorylated,"cell-free assay, competition with immobilised ligand",1 µM,90%
O=C(NCCCN1CCOCC1)c1ccc(Nc2nccc(-c3cc4ccccc4s3)n2)cc1,ABL1 T315I phosphorylated,"binding, competition with immobilised ligand",1 µM,41%
C[C@@H]1CN(c2cc(-c3n[nH]c4ccc(OC5(C)CC5)cc34)ncn2)C[C@H](C)O1,"Tyrosine-protein kinase ABL1, phosphorylated (ABL1, Homo sapiens, UniProt P00519, Y253F)","cell-free assay, competition with immobilised ligand",0.1 µM,66%
COc1ccnn2ncc(-c3ccnc(N(C)C)n3)c12,"Tyrosine-protein kinase ABL1 (ABL1, Homo sapiens, UniProt P00519, E255K)",binding,1 µM,86%
CN(C)CC#Cc1ccc(OCCCc2sc(N3CCc4cccc(C(=O)Nc5nc6ccccc6s5)c4C3)nc2C(=O)O)c(F)c1,ABL1 T315I phosphorylated,"cell-free assay, competition with immobilised ligand",1 µM,92%
CNC(=O)[C@@H]1CC[C@@H](n2c(-c3ccc4cnccc4c3)nc3ccc(C(=O)NCc4cccc(C(N)=O)c4)cc32)C1,"Tyrosine-protein kinase ABL1, phosphorylated (ABL1, Homo sapiens, UniProt P00519, F317L)","binding, competition with immobilised ligand",1 µM,95%
COc1ccc2c(c1)O[C@H](c1ccc(OC)c(OC)c1)C[C@@H]2NC(=O)C1(c2ccc3c(c2)OC(F)(F)O3)CC1,"Tyrosine-protein kinase ABL1, phosphorylated (ABL1, Homo sapiens, UniProt P00519, M351T)","cell-free assay, competition with immobilised ligand",1 µM,88%
C[C@@H]1CCN(c2nccc(-c3cnn4ncccc34)n2)C1,ABL1 phosphorylated,binding,1 µM,61%
CC(=O)N1CCC(c2ccc(C(=O)NC(=N)N)cc2C(F)(F)F)CC1,ABL1 F317I phosphorylated,binding,1 µM,96%
c1cncc(-c2cccc(Nc3nccc(NC4CCCCC4)n3)c2)c1,"Tyrosine-protein kinase ABL1, non-phosphorylated (ABL1, Homo sapiens, UniProt P00519)","binding, competition with immobilised ligand",10 µM,35%
O=C(Nc1cccnn1)N1CC(C/C=C/c2cncc(Oc3ccc(C(F)(F)F)cn3)n2)C1,ABL1 phosphorylated,"cell-free assay, competition with immobilised ligand",1 µM,82%
N[C@@H]1CCN(c2nccc(-c3cnn4ncccc34)n2)C1,ABL1 F317L,binding,1 µM,100%
